Results on 38 sequences are retold here after the array DNA melting data of Ke et al. (doi:10.1101/2024.01.08.574731).

The nature of series [1]: folding enthalpy; higher = less favourable; fluorescence melt of hairpins on a sequencing array, two-state fit. The conditions noted are these: sodium 0.088 M. An outline of the steps: (§1)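 Cy3 fluorescence of library hairpins on a sequenced MiSeq flow cell, with annealed Cy3 and quencher oligos, was imaged in 50 mM Na-HEPES pH 8.0, 25 mM NaCl in 2.5 °C steps up to 60 °C. Signals were normalised to pre-quench Cy3 and to control variants. Melting temperature and folding enthalpy came from bootstrapped two-state fits, inverse-variance combined over four replicates. Fitted temperatures were raised by 9.35 °C to match UV melts.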

Series [2] is described as follows: melting temperature; fluorescence melt of hairpins on a sequencing array, two-state fit, raised by 9.35 °C to match UV melts. Particulars: sodium 0.088 M. An outline of the steps:
as §1

Consider GATCTCATGTGAGATC ((((((....)))))), for which the folding enthalpy in series [1] is -152 kJ/mol. Also, in series [2], the Tm came out at 52.9 °C.

On to GATCTCATTGAGATC ((((((...)))))), for which, in series [1], the folding enthalpy was -146 kJ/mol. In addition, the Tm in series [2] amounted to 54.2 °C.

As to GATCTCCACCGAGATC ((((((....)))))), in series [1], the folding enthalpy is -156 kJ/mol. Further, the Tm in series [2] came to 51.9 °C.

GATCTCCATGGAGATC ((((((....)))))): the folding enthalpy in series [1] is -176 kJ/mol. Moreover, the Tm in series [2] came to 57.4 °C.

Regarding GATCTCCCCAGAGATC ((((((....)))))), in series [1], the folding enthalpy is -179 kJ/mol. Further, in series [2], the Tm is 55.7 °C.

With GATCTCCCCGAGATC ((((((...)))))), the folding enthalpy in series [1] was -155 kJ/mol. The Tm in series [2] worked out at 55.3 °C.

In the case of GATCTCCCCTGAGATC ((((((....)))))), in series [1], the folding enthalpy is -189 kJ/mol. Moreover, the Tm in series [2] came to 51.6 °C.

As for GATCTCCCGGAGATC ((((((...)))))), in series [1], the folding enthalpy was -156 kJ/mol. In addition, the Tm in series [2] was 53.8 °C.

GATCTCCCTGGAGATC ((((((....)))))): the folding enthalpy in series [1] is -183 kJ/mol. Moreover, the Tm in series [2] turned out to be 59.4 °C.

GATCTCCGCGGAGATC ((((((....)))))): the folding enthalpy in series [1] is -210 kJ/mol. The Tm in series [2] was 60.9 °C.

Consider GATCTCCGTAGAGATC ((((((....)))))), for which the folding enthalpy in series [1] was -176 kJ/mol. In series [2], the Tm was 55.1 °C.

On to GATCTCCTCAGAGATC ((((((....)))))), for which the folding enthalpy in series [1] was -158 kJ/mol. Besides, the Tm in series [2] came out at 55.9 °C.

Regarding GATCTCGACGGAGATC ((((((....)))))), the folding enthalpy in series [1] is -203 kJ/mol. Also, in series [2], the Tm worked out at 54.3 °C.

With GATCTCGATGGAGATC ((((((....)))))), in series [1], the folding enthalpy was -140 kJ/mol. Also, in series [2], the Tm was 52.9 °C.

Take GATCTCGCAGAGATC ((((((...)))))): the folding enthalpy in series [1] is -128 kJ/mol. For the same sequence, the Tm in series [2] turned out to be 68 °C.

Turning to GATCTCGCCAGAGATC ((((((....)))))), the folding enthalpy in series [1] was -155 kJ/mol. Besides, the Tm in series [2] stood at 69 °C.

Regarding GATCTCGCCCGAGATC ((((((....)))))), the folding enthalpy in series [1] was -164 kJ/mol. Moreover, the Tm in series [2] stood at 56.2 °C.

On to GATCTCGCGCGAGATC ((((((....)))))), for which the folding enthalpy in series [1] is -203 kJ/mol. Also, in series [2], the Tm was 62.5 °C.

Regarding GATCTCGCTGGAGATC ((((((....)))))), in series [1], the folding enthalpy was -154 kJ/mol. For the same sequence, the Tm in series [2] was determined as 54.3 °C.

For GATCTCGGAAACAAGATC (((((.(....).))))), the folding enthalpy in series [1] was -62.7 kJ/mol. Moreover, the Tm in series [2] turned out to be 29 °C.

Turning to GATCTCGGACGAGATC ((((((....)))))), the folding enthalpy in series [1] was -147 kJ/mol. In series [2], the Tm amounted to 60.3 °C.

Consider GATCTCGGAGGAGATC ((((((....)))))), for which the folding enthalpy in series [1] is -186 kJ/mol. The Tm in series [2] was determined as 55.7 °C.

Regarding GATCTCGGATGAGATC ((((((....)))))), in series [1], the folding enthalpy was -141 kJ/mol. Besides, in series [2], the Tm was found to be 57 °C.

With GATCTCGGTGGAGATC ((((((....)))))), the folding enthalpy in series [1] is -17.8 kJ/mol. Also, the Tm in series [2] is 68.6 °C.

GATCTCGTACGAGATC ((((((....)))))): in series [1], the folding enthalpy was -166 kJ/mol. The Tm in series [2] amounted to 61.7 °C.

Consider GATCTCGTCAGAGATC ((((((....)))))), for which, in series [1], the folding enthalpy was -157 kJ/mol. Also, the Tm in series [2] was 68.5 °C.

Take GATCTCGTCGAGATC ((((((...)))))): the folding enthalpy in series [1] was -130 kJ/mol. Moreover, the Tm in series [2] came out at 55.7 °C.

Regarding GATCTCGTGGAGATC ((((((...)))))), in series [1], the folding enthalpy was -163 kJ/mol. Also, the Tm in series [2] was determined as 54.5 °C.

As for GATCTCGTGTGAGATC ((((((....)))))), the folding enthalpy in series [1] was -155 kJ/mol. The Tm in series [2] turned out to be 53.1 °C.

Take GATCTCGTTGGAGATC ((((((....)))))): the folding enthalpy in series [1] is -177 kJ/mol. In addition, in series [2], the Tm amounted to 54.2 °C.

With GATCTCTAGAGAGATC ((((((....)))))), in series [1], the folding enthalpy was -171 kJ/mol. In addition, the Tm in series [2] turned out to be 51 °C.

For GATCTCTAGGAGATC ((((((...)))))), the folding enthalpy in series [1] is -163 kJ/mol. Besides, the Tm in series [2] was 52.9 °C.

Turning to GATCTCTAGTGAGATC ((((((....)))))), in series [1], the folding enthalpy was -154 kJ/mol. Also, the Tm in series [2] was 50.3 °C.

In the case of GATCTCTATAGAGATC ((((((....)))))), the folding enthalpy in series [1] was -162 kJ/mol. The Tm in series [2] came to 55 °C.

As for GATCTCTCAGAGATC ((((((...)))))), the folding enthalpy in series [1] is -141 kJ/mol. Further, in series [2], the Tm was 54.2 °C.

On to GATCTCTCCGGAGATC ((((((....)))))), for which the folding enthalpy in series [1] was -166 kJ/mol. In addition, in series [2], the Tm amounted to 56.2 °C.

Turning to GATCTCTCTGGAGATC ((((((....)))))), the folding enthalpy in series [1] is -179 kJ/mol. In addition, the Tm in series [2] came out at 54.8 °C.

Consider GATCTCTCTTGAGATC ((((((....)))))), for which the folding enthalpy in series [1] is -159 kJ/mol. For the same sequence, the Tm in series [2] stood at 53.5 °C.
